# Results as given in ChEMBL document CHEMBL1153140, “Piperidyl amides as novel, potent and orally active mGlu5 receptor antagonists with anxiolytic-like activity” (Bioorg Med Chem Lett, 2010).
# What was measured:
# [1] = Intrinsic clearance in human liver microsomes; type: ADME, Microsome
# [2] = Aqueous solubility at pH 6.8; type: physicochemical
# Summary of the method: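 Solubility measured at pH 6.8 by a dissolution template potentiometric titration approach, expressed in mg/L.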
# [3] = molecular target: T1, Metabotropic glutamate receptor 5 (Homo sapiens, UniProt P41594); test: Antagonist activity at human mGluR5 assessed as inhibition of glutamate-induced elevation of intracellular calcium concentration; type: functional, cell-based
# [4] = molecular target: T1, Metabotropic glutamate receptor 5; test: Antagonist activity at human mGluR5 assessed as inhibition of quisqualate-induced intracellular inositol phosphate accumulation; type: functional, cell-based
# [5] = Intrinsic clearance in rat liver microsomes; type: ADME, Microsome
# T1 sequence (P41594 whole entry): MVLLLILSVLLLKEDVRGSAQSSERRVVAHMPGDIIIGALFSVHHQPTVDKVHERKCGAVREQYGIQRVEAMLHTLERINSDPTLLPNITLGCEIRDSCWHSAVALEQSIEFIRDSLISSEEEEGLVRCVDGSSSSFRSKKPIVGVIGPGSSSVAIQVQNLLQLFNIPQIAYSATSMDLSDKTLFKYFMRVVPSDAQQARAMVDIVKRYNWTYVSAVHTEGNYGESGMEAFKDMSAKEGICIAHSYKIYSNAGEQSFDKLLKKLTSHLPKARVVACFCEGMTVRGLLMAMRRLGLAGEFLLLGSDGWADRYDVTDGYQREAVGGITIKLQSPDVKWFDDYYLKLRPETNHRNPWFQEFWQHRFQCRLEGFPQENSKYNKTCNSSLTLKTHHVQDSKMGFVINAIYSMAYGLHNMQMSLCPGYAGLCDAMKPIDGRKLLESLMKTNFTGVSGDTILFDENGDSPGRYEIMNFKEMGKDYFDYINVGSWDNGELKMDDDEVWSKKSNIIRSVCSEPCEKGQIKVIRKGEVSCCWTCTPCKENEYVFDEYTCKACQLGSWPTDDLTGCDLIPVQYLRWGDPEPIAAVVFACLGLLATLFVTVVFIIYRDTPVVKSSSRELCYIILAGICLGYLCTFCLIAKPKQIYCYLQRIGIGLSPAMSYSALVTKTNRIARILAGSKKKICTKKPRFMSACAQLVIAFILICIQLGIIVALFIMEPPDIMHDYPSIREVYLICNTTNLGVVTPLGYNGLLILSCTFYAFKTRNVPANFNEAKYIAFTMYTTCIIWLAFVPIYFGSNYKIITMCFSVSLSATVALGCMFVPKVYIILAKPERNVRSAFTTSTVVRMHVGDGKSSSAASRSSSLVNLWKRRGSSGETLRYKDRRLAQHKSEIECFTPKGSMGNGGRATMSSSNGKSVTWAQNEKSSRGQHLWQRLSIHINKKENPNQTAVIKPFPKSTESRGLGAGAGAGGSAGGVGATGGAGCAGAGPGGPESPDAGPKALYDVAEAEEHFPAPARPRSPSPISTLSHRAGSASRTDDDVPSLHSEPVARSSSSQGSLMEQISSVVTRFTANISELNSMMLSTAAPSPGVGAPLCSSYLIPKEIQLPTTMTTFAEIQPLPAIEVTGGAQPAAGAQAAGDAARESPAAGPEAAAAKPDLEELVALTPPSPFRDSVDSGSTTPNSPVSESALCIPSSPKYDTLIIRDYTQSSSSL
smiles,measurement,setting,value
CCCC1CCCCN1C(=O)c1cnc(Nc2ccc(C)nc2)c(Cl)c1 (racemic),microsomal CLint,[1],224 µL/min/mg
same,solubility,[2],< 3 µg/mL
same,IC50,[3],90 nM
same,IC50,[4],16 nM
same,microsomal CLint,[5],885 µL/min/mg
CC1CCCN(C(=O)c2cc(Nc3ccc(Cl)cc3)[nH]n2)C1 (stereo not given),IC50,[3],> 10000 nM
Cc1ccc(Nc2ncc(C(=O)N3CCCC[C@H]3C)cc2Cl)cn1,microsomal CLint,[1],44 µL/min/mg
same,solubility,[2],216 µg/mL
same,IC50,[3],240 nM
same,IC50,[4],430 nM
same,microsomal CLint,[5],73 µL/min/mg
O=C(c1ccc(Nc2ccc(Cl)cc2)nc1)N1CCCC1,IC50,[3],5400 nM
CC[C@H]1CCCN(C(=O)c2cnc(Nc3ccc(C)nc3)c(Cl)c2)C1,microsomal CLint,[1],174 µL/min/mg
same,solubility,[2],< 3 µg/mL
same,microsomal CLint,[5],687 µL/min/mg
CCN(CC)C(=O)c1ccc(Nc2ccc(Cl)cc2)nc1,IC50,[3],460 nM
CC1CCCN(C(=O)c2ccc(Nc3ccc(Cl)cc3)nn2)C1 (stereo not given),IC50,[3],720 nM
CC1CCCCN1C(=O)c1ccc(Nc2ccc(Cl)cc2)nc1 (racemic),IC50,[3],430 nM
CC1CCCN(C(=O)c2ccc(Nc3ccc(Cl)cc3)cc2)C1 (stereo not given),IC50,[3],1600 nM
Cc1ccc(Nc2ncc(C(=O)N3CCCC[C@@H]3C)cc2Cl)cn1,microsomal CLint,[1],39 µL/min/mg
same,solubility,[2],499 µg/mL
same,IC50,[3],1400 nM
same,microsomal CLint,[5],68 µL/min/mg
CCC1CCCN(C(=O)c2cnc(Nc3ccc(C)nc3)c(Cl)c2)C1 (racemic),microsomal CLint,[1],171 µL/min/mg
same,solubility,[2],15 µg/mL
same,microsomal CLint,[5],417 µL/min/mg
O=C(c1ccc(Nc2ccccc2)nc1)N1CCCCC1,IC50,[3],10000 nM
O=C(c1ccc(Nc2ccc(Cl)cc2)nc1)N1CCCCCCC1,IC50,[3],2300 nM
O=C(c1ccc(Nc2ccc(Cl)cc2)nc1)N1CCCCC1,IC50,[3],310 nM
O=C(NC1CCCCC1)c1ccc(Nc2ccc(Cl)cc2)nc1,IC50,[3],> 10000 nM
CC1CCN(C(=O)c2ccc(Nc3ccc(Cl)cc3)nc2)CC1,IC50,[3],2300 nM
Cc1ccc(Nc2ccc(C(=O)N3CCCCC3)cn2)cn1,IC50,[3],420 nM
O=C(c1ccc(Nc2ccccc2Cl)nc1)N1CCCCC1,IC50,[3],> 10000 nM
Cc1cccc(Nc2ccc(C(=O)N3CCCCC3)cn2)n1,IC50,[3],> 10000 nM
O=C(c1ccc(Nc2ccc(Cl)cn2)nc1)N1CCCCC1,IC50,[3],10000 nM
